Screening data: PubChem, The Scripps Research Institute Molecular Screening Center
Only some compounds are listed: those with a hit (about 4.6% of all), similar ones and a draw of the others.
OX1R antag-1: blocks the human orexin 1 receptor. O43613. OX1R-expressing cells, FRET antagonist read-out. inhibition, % at 6.6 µM. 330,000 tested, 1.8% active; in the data active means inhibition mostly above about 38%, no sharp cut-off; inactive means mostly below about 40%
Target sequence (O43613 whole entry, looked up): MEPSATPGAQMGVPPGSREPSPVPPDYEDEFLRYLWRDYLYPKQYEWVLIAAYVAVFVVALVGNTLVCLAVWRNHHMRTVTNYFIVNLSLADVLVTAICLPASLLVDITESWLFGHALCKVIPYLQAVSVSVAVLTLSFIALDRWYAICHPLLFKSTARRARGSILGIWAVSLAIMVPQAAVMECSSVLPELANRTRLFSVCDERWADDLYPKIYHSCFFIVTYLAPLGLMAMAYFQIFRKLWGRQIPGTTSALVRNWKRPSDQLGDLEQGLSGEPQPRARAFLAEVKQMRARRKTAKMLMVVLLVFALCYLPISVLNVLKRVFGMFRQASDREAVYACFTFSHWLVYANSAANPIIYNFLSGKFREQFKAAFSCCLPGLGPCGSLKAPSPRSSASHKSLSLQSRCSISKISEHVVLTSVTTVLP
TAAR1 ag: agonists of human TAAR1; 360,000 tested, 0.99% active; activation, % at 3 µM; AID 624467; Q96RJ0; CHO RD-HGA16 TAAR1, Fluo-8 calcium fluorescence; vehicle wells 0%, saturating PEA agonist 100%;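 active means activation above the mean activation of all test compounds in the run plus 3 SD, cut at about 38% in these data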
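Test system: RD-HGA16 (CHO) cells co-expressing Gα16 and hTAAR1 / Benchmarks: DMSO vehicle as 0%, PEA at EC100 as 100% / Repeats: no replicates (n 1) / Measure: % activation from peak over basal fluorescence ratio, DMSO-to-PEA scaled / Timing: 17-24 h plating, Fluo-8 75 min 37 °C, 30 min RT / Technique: kinetic Fluo-8 calcium fluorescence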
GPR7 antag: human neuropeptides B/W receptor 1 antagonism; inhibition, % at 4.4 µM; 290,000 tested, 1.1% active; P48145; GPR7-expressing cells, fluorescence antagonist assay; in the data active means inhibition above about 16%, passing the limit was not always enough;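 further: cells stimulated with the agonist NPW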
Target sequence (P48145 whole entry, looked up): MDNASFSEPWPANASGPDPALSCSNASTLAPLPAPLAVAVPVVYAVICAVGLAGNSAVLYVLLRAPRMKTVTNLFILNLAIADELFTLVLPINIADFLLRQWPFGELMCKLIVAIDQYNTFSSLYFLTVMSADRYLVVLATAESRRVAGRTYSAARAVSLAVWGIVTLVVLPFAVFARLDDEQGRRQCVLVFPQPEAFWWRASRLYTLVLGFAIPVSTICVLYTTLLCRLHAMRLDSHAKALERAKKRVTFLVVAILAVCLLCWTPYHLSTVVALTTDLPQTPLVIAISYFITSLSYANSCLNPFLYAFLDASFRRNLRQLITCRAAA
OX1R antag-2: blocks the human orexin 1 receptor. 330,000 tested, 0.43% active. O43613. inhibition, % at 5 µM. CHO/OX1R cells, Fluo-8 calcium fluorescence, orexin A;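 active means inhibition above its plate's threshold, mean inhibition of all tested compounds on the plate plus 3 SD, cut at about 37% in these data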
CHO parental Ca: counter-screen: ATP calcium response change in parental CHO cells | parental CHO-K1, ATP-induced calcium, Fluo-8 fluorescence | inhibition, % at 5.6 µM | 330,000 tested, 0.63% active | AID 463079;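 active means inhibition above that plate's mean sample inhibition plus 3 SD, cut at about 26% in these data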
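Material: Parental CHO cells | Reagent: ATP | Compound dosing: Single nominal dose of 5.6 µM per compound | Detection: Intracellular calcium via Fluo-8 no-wash fluorescent dye | Read-out: % inhibition of ATP-induced calcium mobilization | Benchmarks: Low control ATP plus DMSO, high control DMSO only | Replicates: Singlicate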
TAAR1 antag: antagonists of human TAAR1; CHO RD-HGA16 TAAR1, Fluo-8 calcium fluorescence, antagonist; inhibition, % at 3 µM; 360,000 tested, 1.5% active; AID 624466;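 active means inhibition above a per-plate cutoff, the mean inhibition of test compounds on that plate plus 3 SD, cut at about 49% in these data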
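Material: RD-HGA16 CHO cells with stable hTAAR1 and Gα16; Dosing: single nominal final test compound concentration of 3 µM; Schedule: seeding 17-24 h prior, 75-min 37 °C, 30-min RT dye loading; Detection: kinetic Fluo-8 calcium fluorescence measurement; Measure: % inhibition from peak post-agonist over basal fluorescence ratio; Benchmarks: vehicle and agonist controls.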
Of the large screens only hits and unclear results are named; the others gave an inactive call.

Cc1cc([N+](=O)[O-])cc2ncccc12	OX1R antag-1 69.0
COc1ccc(NC(=S)N(CCCN2CCCC2)Cc2cccn2Cc2ccc(Cl)cc2)cc1Cl	TAAR1 ag 40, GPR7 antag 19
CC(C)(C)n1nnnc1C(c1cccs1)N(Cc1ccc(Cl)cc1)CC1CCCO1 (stereo not given)	CHO parental Ca 37.9
CS(=O)(=O)c1ccc(C(=O)OCC(=O)NC(=O)C2CCCCC2)cc1[N+](=O)[O-]	OX1R antag-1 49.3
CCSc1nnc(NC(=O)CSc2nnc(-c3c[nH]c4ccccc34)n2CC)s1	none
CCOc1ccc(N2C(=O)CC(SC(=NC)Nc3cccc(OC)c3)C2=O)cc1 (stereo not given)	none
COc1cc(/C=N/Nc2nncn2/N=C/c2ccc(O)c(OC)c2)ccc1O	OX1R antag-1 68
CC1CN(S(=O)(=O)c2cccc(C(=O)NCCc3ccc(S(N)(=O)=O)cc3)c2)CC(C)O1 (stereo not given)	none (no result: GPR7 antag)
CCCSc1nnc(NC(=O)Nc2ccc(C)cc2)s1	none
CCOC(=O)CC(NC(=O)c1cccc2c1C(=O)N(Cc1cccnc1)C2)c1ccc(OC(C)C)cc1 (stereo not given)	OX1R antag-1 47.8
Cc1csc(SCC(=O)c2cc(C)n(Cc3cccs3)c2C)n1	CHO parental Ca 42
CCc1nc2c(OCCC3CCCCC3)cccn2c1N(C)C(=O)c1ccc(C)cc1	none (no result: OX1R antag-1, GPR7 antag, OX1R antag-2, CHO parental Ca)
Cc1ccccc1-c1ccc2c(c1)[C@@H]1C[C@H](N(C)C(=O)c3ccco3)[C@H]([C@H](C)O)CN1CC2	none (no result: OX1R antag-1, GPR7 antag, OX1R antag-2, CHO parental Ca)
CCc1ccccc1NC(=O)CNC(=O)c1cccc(S(=O)(=O)N2CCN(Cc3ccccc3)CC2)c1	none (no result: GPR7 antag)
Cc1onc(-c2c(F)cccc2Cl)c1C(=O)N1CCN(c2ncc(Br)cn2)CC1	none
CCN(CC(=O)NC)S(=O)(=O)c1ccc(Br)cc1	GPR7 antag 16
N#C/C(=C\c1ccc(N2CCOCC2)o1)C(=O)NCCc1ccccc1	TAAR1 ag 41
COc1ccc(NC(=O)C2CCCN2C(=O)NC2CCCCC2)c(OC)c1 (stereo not given)	none
O=c1[nH]cccc1-c1nc2ccccc2n1Cc1cccc(F)c1	none
C=CCN1C(=O)c2n[nH]c(C(C)C)c2C1c1ccc2c(c1)OCO2 (stereo not given)	none (no result: OX1R antag-1, GPR7 antag, OX1R antag-2, CHO parental Ca)
CC(=O)N1CCc2c(sc(NC(=O)c3ccc([N+](=O)[O-])o3)c2C#N)C1	none (no result: OX1R antag-1, OX1R antag-2, CHO parental Ca)
[O-][n+]1c2c(c3c4non(O)c4ccc31)CCCC2	OX1R antag-1 54
CC(C)=CC(=O)NCCc1ccccc1	TAAR1 ag 42
c1ccc(-c2nc3nc4ccccc4nc3n2CC2CCCO2)cc1 (stereo not given)	TAAR1 antag 50.9
Cc1cccc(Nc2ncnc3nc[nH]c23)c1	GPR7 antag 19.4
CN(C(=O)CSc1nnnn1-c1ccccc1)C1CCS(=O)(=O)C1 (stereo not given)	GPR7 antag 19.0
Cc1ccc(S(=O)(=O)N2[C@@H](c3ccc(Br)cc3)C(C(=O)O)=CC[C@H]2c2ccc(C(C)C)cc2)cc1	OX1R antag-2 54, CHO parental Ca 75 (no result: GPR7 antag)
CN(c1ccc(C(=O)NCCc2ccccc2)cc1)S(C)(=O)=O	TAAR1 ag 40
Cc1ccc(S(=O)(=O)Cc2ccc(C(=O)N3CCN(Cc4ccccc4)CC3)o2)cc1	none
Cc1nc(Cl)c(C(=O)NCc2ccccc2)c(C)c1Cl	none
c1ccc(Nc2nc(-c3ccccn3)cs2)cc1	OX1R antag-1 77
Clc1ccc(CN(Cc2ccccc2)C(c2cccs2)c2nnnn2C2CCCC2)cc1 (stereo not given)	none
C=CCNC(=S)N/N=C(\C)c1ccccn1	CHO parental Ca 29
Cc1cccc(-n2ncc3c2CCCC3NC(=O)CCc2cccnc2)c1C (stereo not given)	none
CNS(=O)(=O)c1cc(NC(=O)CCNC(=O)c2ccco2)ccc1C	none
CC1CC(C)CN(C(=S)Nc2ccc(SC(F)F)cc2)C1 (stereo not given)	TAAR1 ag 41
Cc1cc(C(c2nnnn2Cc2ccccc2)N2CCOCC2)c(C)n1-c1ccc2c(c1)OCO2 (stereo not given)	none (no result: TAAR1 ag, TAAR1 antag)
CC[n+]1c(/C=C/c2ccc(OC)c(OC)c2)ccc2ccccc21	OX1R antag-1 65
O=C(OCc1ccccc1)N1Cc2ccnnc2CC1c1ccccc1-c1ccc(C(F)(F)F)cc1 (stereo not given)	none (no result: OX1R antag-1, GPR7 antag, OX1R antag-2, CHO parental Ca)
C=Cc1ccc(Cn2nc(-c3ccccc3)ccc2=O)cc1	CHO parental Ca 50
COC(=O)c1cc2c(c3c4cc(C)ccc4n(S(=O)(=O)c4ccccc4)c13)C(=O)N(Cc1ccc(C(F)(F)F)cc1)C2	none (no result: OX1R antag-1, GPR7 antag, OX1R antag-2, CHO parental Ca)
Cc1cc(C(=O)NC2CCCc3ccccc32)ccc1[N+](=O)[O-] (stereo not given)	none
CCOC(=O)[C@]12CCC=C1N(Cc1ccco1)C(=O)[C@H](CC(=O)NCC13CC4CC(CC(C4)C1)C3)C2	none (no result: OX1R antag-1, GPR7 antag, OX1R antag-2, CHO parental Ca)
O=c1[nH]cnc2scc(-c3ccc(-c4ccccc4)cc3)c12	TAAR1 antag 50
Cc1cc(C)c(C(=O)N2CCCC(CNS(=O)(=O)N(C)C)C2)o1 (stereo not given)	none
CCOc1cc(/C=C\c2nc(O)c([N+](=O)[O-])c(=O)[nH]2)ccc1OC(C)C	none
Cc1ccc(C(=O)Nc2ccccc2C(=O)O)cc1NC(=O)COc1c(C)cccc1C	OX1R antag-1 41.4
CCOC(=O)C1CCN(C2=C(NS(=O)(=O)c3ccc(Br)cc3)C(=O)c3ccccc3C2=O)CC1	OX1R antag-1 74.7
c1ccc(-c2nc(NCc3cccnc3)c3oc4ccccc4c3n2)cc1	OX1R antag-1 68.0
CC(C)N1CCc2c(sc(NC(=O)c3ccc([N+](=O)[O-])o3)c2C(N)=O)C1	OX1R antag-1 92.8
Cc1cc(SCC(=O)N(C)C2CCCCC2)nc2ccccc12	OX1R antag-1 36 (no result: GPR7 antag)
COC(=O)C(Cc1ccc(OC(=O)c2ccccc2Cl)cc1)N1Cc2ccccc2C1=O (stereo not given)	TAAR1 antag 59
Cn1cc([N+](=O)[O-])cc1-c1nc2ccccc2n1C	none
CCCCCNC(=O)c1ccc2c(=O)[nH]c3c(C(=O)NCC4CCCO4)sc(=S)n3c2c1 (stereo not given)	OX1R antag-1 79
Cc1ccc(NC(=O)C(C)c2ccc(-c3ccccc3)c(F)c2)cc1 (stereo not given)	TAAR1 antag 55
COc1cc(-c2cc(NC=O)c3ncc(-c4ccccc4)n3c2)cc(OC)c1OC	TAAR1 antag 63 (no result: OX1R antag-1, GPR7 antag, OX1R antag-2, CHO parental Ca)
Cc1c(NC(=O)CCCN2C(=O)c3cccc4cccc(c34)C2=O)c(=O)n(-c2ccccc2)n1C	OX1R antag-1 42
CCCc1nnc2n1N=C(c1ccc([N+](=O)[O-])cc1)CS2	OX1R antag-1 45.3
O=C(CCS(=O)(=O)c1cccc2nonc12)N1CC(=O)N(CCc2ccccc2)C(=O)C1	none
COc1cc2c(cc1[N+](=O)[O-])-c1ccc([N+](=O)[O-])cc1C2=NO	none (no result: OX1R antag-1, GPR7 antag, OX1R antag-2, CHO parental Ca)
